Measurements as given in ChEMBL document CHEMBL5058577, “EUbOPEN Chemogenomics Library 2 (Multiplex)” (2022).

Test system: Fibroblast
Experiment: Multiplex assay against human fibroblast
Format: toxicity, cell-based
Method in brief: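 Phenotypes for tubulin, mitochondrial mass and membrane permeability are expressed as per cents of healthy-nucleus cells. Cells were stained live at seeding with Hoechst33342, BioTracker Green Microtubule Cytoskeleton Dye, MitoTracker Red and Annexin V Alexa Fluor 680, then imaged after compound addition on a CQ1 microscope at 37°C and 5% CO2. Machine-learning gating in CellPathfinder separated Hoechst high-intensity objects from normal cells, divided normal cells by nuclear state (healthy, pyknosed, fragmented) and divided pyknosed cells into mitotic or apoptotic.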

[1] = 12 h, 1 µM, compound concentration 1 uM, replicate 1
[2] = 12 h, 1 µM, compound concentration 1 uM, replicate 2
[3] = 12 h, 10 µM, compound concentration 10 uM, replicate 1
[4] = 12 h, 10 µM, compound concentration 10 uM, replicate 2
[5] = 24 h, 1 µM, compound concentration 1 uM, replicate 1
[6] = 24 h, 1 µM, compound concentration 1 uM, replicate 2
[7] = 24 h, 10 µM, compound concentration 10 uM, replicate 1
[8] = 24 h, 10 µM, compound concentration 10 uM, replicate 2
[9] = 48 h, 1 µM, compound concentration 1 uM, replicate 1
[10] = 48 h, 1 µM, compound concentration 1 uM, replicate 2
[11] = 48 h, 10 µM, compound concentration 10 uM, replicate 1
[12] = 48 h, 10 µM, compound concentration 10 uM, replicate 2

Compound: Oc1c(CN2CCN(c3ccccn3)CC2)cc(Cl)c2cccnc12
- Population Apoptotic (%) [1]: 73%
- Population Fragmented Nuclei (%) [1]: 17%
- Population Healthy Nuclei (%) [1]: 68%
- Population Hoechst High Intensity Objects (%) [1]: 4%
- Population Membrane Permeable-Phenotype (%) [1]: 1%
- Population Mitochondria Different-Phenotype (%) [1]: 0%
- Population Mitotic Cells (%) [1]: 26%
- Population Normal (%) [1]: 95%
- Population Pyknosed Nuclei (%) [1]: 14%
- Population Tubulin-Different-Phenotype (%) [1]: 27%
- Total Cell Count [1]: 168
- Population Apoptotic (%) [2]: 57%
- Population Fragmented Nuclei (%) [2]: 27%
- Population Healthy Nuclei (%) [2]: 54%
- Population Hoechst High Intensity Objects (%) [2]: 5%
- Population Membrane Permeable-Phenotype (%) [2]: 8%
- Population Mitochondria Different-Phenotype (%) [2]: 6%
- Population Mitotic Cells (%) [2]: 42%
- Population Normal (%) [2]: 94%
- Population Pyknosed Nuclei (%) [2]: 18%
- Population Tubulin-Different-Phenotype (%) [2]: 43%
- Total Cell Count [2]: 152
- Population Apoptotic (%) [3]: 41%
- Population Fragmented Nuclei (%) [3]: 17%
- Population Healthy Nuclei (%) [3]: 54%
- Population Hoechst High Intensity Objects (%) [3]: 5%
- Population Membrane Permeable-Phenotype (%) [3]: 0%
- Population Mitochondria Different-Phenotype (%) [3]: 25%
- Population Mitotic Cells (%) [3]: 58%
- Population Normal (%) [3]: 94%
- Population Pyknosed Nuclei (%) [3]: 27%
- Population Tubulin-Different-Phenotype (%) [3]: 67%
- Total Cell Count [3]: 130
- Population Apoptotic (%) [4]: 33%
- Population Fragmented Nuclei (%) [4]: 25%
- Population Healthy Nuclei (%) [4]: 58%
- Population Hoechst High Intensity Objects (%) [4]: 2%
- Population Membrane Permeable-Phenotype (%) [4]: 2%
- Population Mitochondria Different-Phenotype (%) [4]: 9%
- Population Mitotic Cells (%) [4]: 66%
- Population Normal (%) [4]: 97%
- Population Pyknosed Nuclei (%) [4]: 16%
- Population Tubulin-Different-Phenotype (%) [4]: 62%
- Total Cell Count [4]: 131
- Population Apoptotic (%) [5]: 50%
- Population Fragmented Nuclei (%) [5]: 19%
- Population Healthy Nuclei (%) [5]: 67%
- Population Hoechst High Intensity Objects (%) [5]: 3%
- Population Membrane Permeable-Phenotype (%) [5]: 0%
- Population Mitochondria Different-Phenotype (%) [5]: 3%
- Population Mitotic Cells (%) [5]: 50%
- Population Normal (%) [5]: 96%
- Population Pyknosed Nuclei (%) [5]: 13%
- Population Tubulin-Different-Phenotype (%) [5]: 30%
- Total Cell Count [5]: 174
- Population Apoptotic (%) [6]: 45%
- Population Fragmented Nuclei (%) [6]: 29%
- Population Healthy Nuclei (%) [6]: 56%
- Population Hoechst High Intensity Objects (%) [6]: 5%
- Population Membrane Permeable-Phenotype (%) [6]: 8%
- Population Mitochondria Different-Phenotype (%) [6]: 7%
- Population Mitotic Cells (%) [6]: 55%
- Population Normal (%) [6]: 94%
- Population Tubulin-Different-Phenotype (%) [6]: 47%
- Total Cell Count [6]: 153
- Population Apoptotic (%) [7]: 89%
- Population Fragmented Nuclei (%) [7]: 26%
- Population Healthy Nuclei (%) [7]: 46%
- Population Hoechst High Intensity Objects (%) [7]: 0%
- Population Membrane Permeable-Phenotype (%) [7]: 1%
- Population Mitochondria Different-Phenotype (%) [7]: 15%
- Population Mitotic Cells (%) [7]: 10%
- Population Normal (%) [7]: 100%
- Population Pyknosed Nuclei (%) [7]: 27%
- Population Tubulin-Different-Phenotype (%) [7]: 57%
- Total Cell Count [7]: 139
- Population Apoptotic (%) [8]: 56%
- Population Fragmented Nuclei (%) [8]: 35%
- Population Healthy Nuclei (%) [8]: 41%
- Population Hoechst High Intensity Objects (%) [8]: 2%
- Population Mitochondria Different-Phenotype (%) [8]: 11%
- Population Mitotic Cells (%) [8]: 43%
- Population Normal (%) [8]: 97%
- Population Pyknosed Nuclei (%) [8]: 22%
- Population Tubulin-Different-Phenotype (%) [8]: 68%
- Total Cell Count [8]: 134
- Population Apoptotic (%) [9]: 54%
- Population Fragmented Nuclei (%) [9]: 17%
- Population Healthy Nuclei (%) [9]: 67%
- Population Hoechst High Intensity Objects (%) [9]: 5%
- Population Membrane Permeable-Phenotype (%) [9]: 1%
- Population Mitochondria Different-Phenotype (%) [9]: 1%
- Population Mitotic Cells (%) [9]: 45%
- Population Normal (%) [9]: 94%
- Population Pyknosed Nuclei (%) [9]: 14%
- Population Tubulin-Different-Phenotype (%) [9]: 35%
- Total Cell Count [9]: 158
- Population Apoptotic (%) [10]: 70%
- Population Fragmented Nuclei (%) [10]: 25%
- Population Healthy Nuclei (%) [10]: 66%
- Population Hoechst High Intensity Objects (%) [10]: 0%
- Population Membrane Permeable-Phenotype (%) [10]: 4%
- Population Mitochondria Different-Phenotype (%) [10]: 4%
- Population Mitotic Cells (%) [10]: 30%
- Population Normal (%) [10]: 99%
- Population Pyknosed Nuclei (%) [10]: 7%
- Population Tubulin-Different-Phenotype (%) [10]: 37%
- Total Cell Count [10]: 137
- Population Apoptotic (%) [11]: 85%
- Population Fragmented Nuclei (%) [11]: 31%
- Population Healthy Nuclei (%) [11]: 32%
- Population Hoechst High Intensity Objects (%) [11]: 2%
- Population Membrane Permeable-Phenotype (%) [11]: 0%
- Population Mitochondria Different-Phenotype (%) [11]: 9%
- Population Mitotic Cells (%) [11]: 14%
- Population Normal (%) [11]: 97%
- Population Pyknosed Nuclei (%) [11]: 35%
- Population Tubulin-Different-Phenotype (%) [11]: 38%
- Total Cell Count [11]: 137
- Population Apoptotic (%) [12]: 78%
- Population Fragmented Nuclei (%) [12]: 34%
- Population Healthy Nuclei (%) [12]: 41%
- Population Membrane Permeable-Phenotype (%) [12]: 1%
- Population Mitochondria Different-Phenotype (%) [12]: 7%
- Population Mitotic Cells (%) [12]: 21%
- Population Pyknosed Nuclei (%) [12]: 24%
- Population Tubulin-Different-Phenotype (%) [12]: 65%

Compound: Cc1ccccc1C(=O)Nc1ccc(C(=O)N2CCCC(N(C)C)c3ccccc32)cc1.Cl (stereo unspecified)
- Population Apoptotic (%) [1]: 52%
- Population Fragmented Nuclei (%) [1]: 16%
- Population Healthy Nuclei (%) [1]: 71%
- Population Hoechst High Intensity Objects (%) [1]: 0%
- Population Membrane Permeable-Phenotype (%) [1]: 0%
- Population Mitochondria Different-Phenotype (%) [1]: 5%
- Population Mitotic Cells (%) [1]: 47%
- Population Normal (%) [1]: 100%
- Population Pyknosed Nuclei (%) [1]: 12%
- Population Tubulin-Different-Phenotype (%) [1]: 31%
- Total Cell Count [1]: 167
- Population Apoptotic (%) [2]: 36%
- Population Fragmented Nuclei (%) [2]: 22%
- Population Healthy Nuclei (%) [2]: 55%
- Population Hoechst High Intensity Objects (%) [2]: 1%
- Population Membrane Permeable-Phenotype (%) [2]: 10%
- Population Mitochondria Different-Phenotype (%) [2]: 3%
- Population Mitotic Cells (%) [2]: 63%
- Population Normal (%) [2]: 98%
- Population Pyknosed Nuclei (%) [2]: 21%
- Population Tubulin-Different-Phenotype (%) [2]: 45%
- Total Cell Count [2]: 155
- Population Apoptotic (%) [3]: 58%
- Population Fragmented Nuclei (%) [3]: 26%
- Population Healthy Nuclei (%) [3]: 50%
- Population Hoechst High Intensity Objects (%) [3]: 1%
- Population Membrane Permeable-Phenotype (%) [3]: 1%
- Population Mitochondria Different-Phenotype (%) [3]: 12%
- Population Mitotic Cells (%) [3]: 41%
- Population Normal (%) [3]: 98%
- Population Pyknosed Nuclei (%) [3]: 22%
- Population Tubulin-Different-Phenotype (%) [3]: 70%
- Total Cell Count [3]: 108
- Population Apoptotic (%) [4]: 45%
- Population Fragmented Nuclei (%) [4]: 29%
- Population Healthy Nuclei (%) [4]: 47%
- Population Hoechst High Intensity Objects (%) [4]: 4%
- Population Membrane Permeable-Phenotype (%) [4]: 4%
- Population Mitotic Cells (%) [4]: 54%
- Population Normal (%) [4]: 95%
- Population Pyknosed Nuclei (%) [4]: 23%
- Population Tubulin-Different-Phenotype (%) [4]: 61%
- Total Cell Count [4]: 109
- Population Apoptotic (%) [5]: 38%
- Population Fragmented Nuclei (%) [5]: 15%
- Population Healthy Nuclei (%) [5]: 76%
- Population Hoechst High Intensity Objects (%) [5]: 1%
- Population Membrane Permeable-Phenotype (%) [5]: 0%
- Population Mitochondria Different-Phenotype (%) [5]: 8%
- Population Mitotic Cells (%) [5]: 61%
- Population Normal (%) [5]: 98%
- Population Pyknosed Nuclei (%) [5]: 8%
- Population Tubulin-Different-Phenotype (%) [5]: 30%
- Total Cell Count [5]: 160
- Population Apoptotic (%) [6]: 43%
- Population Fragmented Nuclei (%) [6]: 28%
- Population Healthy Nuclei (%) [6]: 49%
- Population Hoechst High Intensity Objects (%) [6]: 5%
- Population Membrane Permeable-Phenotype (%) [6]: 8%
- Population Mitochondria Different-Phenotype (%) [6]: 2%
- Population Mitotic Cells (%) [6]: 56%
- Population Normal (%) [6]: 94%
- Population Pyknosed Nuclei (%) [6]: 21%
- Population Tubulin-Different-Phenotype (%) [6]: 50%
- Total Cell Count [6]: 157
- Population Apoptotic (%) [7]: 58%
- Population Fragmented Nuclei (%) [7]: 30%
- Population Healthy Nuclei (%) [7]: 58%
- Population Hoechst High Intensity Objects (%) [7]: 1%
- Population Membrane Permeable-Phenotype (%) [7]: 0%
- Population Mitochondria Different-Phenotype (%) [7]: 12%
- Population Mitotic Cells (%) [7]: 41%
- Population Normal (%) [7]: 98%
- Population Pyknosed Nuclei (%) [7]: 11%
- Population Tubulin-Different-Phenotype (%) [7]: 68%
- Total Cell Count [7]: 111
- Population Apoptotic (%) [8]: 57%
- Population Fragmented Nuclei (%) [8]: 37%
- Population Healthy Nuclei (%) [8]: 42%
- Population Hoechst High Intensity Objects (%) [8]: 4%
- Population Membrane Permeable-Phenotype (%) [8]: 9%
- Population Mitochondria Different-Phenotype (%) [8]: 11%
- Population Mitotic Cells (%) [8]: 42%
- Population Normal (%) [8]: 95%
- Population Pyknosed Nuclei (%) [8]: 20%
- Population Tubulin-Different-Phenotype (%) [8]: 72%
- Total Cell Count [8]: 107
- Population Apoptotic (%) [9]: 33%
- Population Fragmented Nuclei (%) [9]: 13%
- Population Healthy Nuclei (%) [9]: 79%
- Population Hoechst High Intensity Objects (%) [9]: 3%
- Population Membrane Permeable-Phenotype (%) [9]: 0%
- Population Mitochondria Different-Phenotype (%) [9]: 4%
- Population Mitotic Cells (%) [9]: 66%
- Population Normal (%) [9]: 96%
- Population Pyknosed Nuclei (%) [9]: 7%
- Population Tubulin-Different-Phenotype (%) [9]: 28%
- Total Cell Count [9]: 158
- Population Apoptotic (%) [10]: 53%
- Population Fragmented Nuclei (%) [10]: 32%
- Population Healthy Nuclei (%) [10]: 50%
- Population Membrane Permeable-Phenotype (%) [10]: 8%
- Population Mitochondria Different-Phenotype (%) [10]: 5%
- Population Mitotic Cells (%) [10]: 46%
- Population Pyknosed Nuclei (%) [10]: 17%
- Population Tubulin-Different-Phenotype (%) [10]: 54%
- Total Cell Count [10]: 155
- Population Apoptotic (%) [11]: 91%
- Population Fragmented Nuclei (%) [11]: 24%
- Population Healthy Nuclei (%) [11]: 60%
- Population Hoechst High Intensity Objects (%) [11]: 7%
- Population Membrane Permeable-Phenotype (%) [11]: 0%
- Population Mitochondria Different-Phenotype (%) [11]: 12%
- Population Mitotic Cells (%) [11]: 8%
- Population Normal (%) [11]: 92%
- Population Pyknosed Nuclei (%) [11]: 14%
- Population Tubulin-Different-Phenotype (%) [11]: 51%
- Total Cell Count [11]: 88
- Population Apoptotic (%) [12]: 73%
- Population Fragmented Nuclei (%) [12]: 43%
- Population Healthy Nuclei (%) [12]: 43%
- Population Hoechst High Intensity Objects (%) [12]: 3%
- Population Membrane Permeable-Phenotype (%) [12]: 8%
- Population Mitochondria Different-Phenotype (%) [12]: 14%
- Population Mitotic Cells (%) [12]: 26%
- Population Normal (%) [12]: 96%
- Population Pyknosed Nuclei (%) [12]: 13%
- Population Tubulin-Different-Phenotype (%) [12]: 70%
- Total Cell Count [12]: 113
